Activity calls are given as the source filed them. No cut-off for these calls is given here.
How the values were obtained:
Blastomyces dermatitidis [1] = experiment: Antifungal activity against Blastomyces dermatitidis Gilchrist & Stokes isolate 1107 at 1 ug/ml after 2 weeks (reference value: 35 mm); format: functional; conditions: Gilchrist & Stokes isolate 1107, 336 h, read-out: DIZ
In short: (§1)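 Mycelial phase grown on Sabouraud dextrose agar at 25°C. Agar pH was set to 6 before the test solution was added and was 5.0-5.5 after. Test solutions contained HOAc and Me2SO, and solvent and blank controls were included. Each quadrant was center-inoculated with a 2 × 2 mm piece of a 2-week-old mycelial culture. Colony diameter was measured weekly for 3 weeks and reported as total increments (mm). Duplicates were run.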

Blastomyces dermatitidis [2] = experiment: Antifungal activity against Blastomyces dermatitidis Gilchrist & Stokes isolate 1107 at 100 ug/ml after 3 weeks (reference value: 40 mm); format: functional; conditions: Gilchrist & Stokes isolate 1107, 504 h, read-out: DIZ; in short: as §1
Blastomyces dermatitidis [3] = experiment: Antifungal activity against Blastomyces dermatitidis Gilchrist & Stokes isolate 1107 at 60 ug/ml after 3 weeks (reference value: 40 mm); format: functional; conditions: Gilchrist & Stokes isolate 1107, 504 h, read-out: DIZ; in short: as §1
Histoplasma capsulatum [4] = experiment: Antifungal activity against Histoplasma capsulatum Darling isolate 1106 at 80 ug/ml after 1 week (reference value: 14 mm); format: functional; conditions: Darling isolate 1106, 168 h, read-out: DIZ
Histoplasma capsulatum [5] = experiment: Antifungal activity against Histoplasma capsulatum Darling isolate 1106 at 20 ug/ml after 1 week (reference value: 14 mm); format: functional; conditions: Darling isolate 1106, 168 h, read-out: DIZ
Histoplasma capsulatum [6] = experiment: Antifungal activity against Histoplasma capsulatum Darling isolate 1106 at 10 ug/ml after 1 week (reference value: 14 mm); format: functional; conditions: Darling isolate 1106, 168 h, read-out: DIZ
Histoplasma capsulatum [7] = experiment: Antifungal activity against Histoplasma capsulatum Darling isolate 1106 at 100 ug/ml after 2 weeks (reference value: 25 mm); format: functional; conditions: Darling isolate 1106, 336 h, read-out: DIZ
Histoplasma capsulatum [8] = experiment: Antifungal activity against Histoplasma capsulatum Darling isolate 1106 at 80 ug/ml after 2 weeks (reference value: 25 mm); format: functional; conditions: Darling isolate 1106, 336 h, read-out: DIZ
Histoplasma capsulatum [9] = experiment: Antifungal activity against Histoplasma capsulatum Darling isolate 1106 at 60 ug/ml after 2 weeks (reference value: 25 mm); format: functional; conditions: Darling isolate 1106, 336 h, read-out: DIZ
Histoplasma capsulatum [10] = experiment: Antifungal activity against Histoplasma capsulatum Darling isolate 1106 at 10 ug/ml after 2 weeks (reference value: 25 mm); format: functional; conditions: Darling isolate 1106, 336 h, read-out: DIZ
Histoplasma capsulatum [11] = experiment: Antifungal activity against Histoplasma capsulatum Darling isolate 1106 at 1 ug/ml after 2 weeks (reference value: 25 mm); format: functional; conditions: Darling isolate 1106, 336 h, read-out: DIZ
Histoplasma capsulatum [12] = experiment: Antifungal activity against Histoplasma capsulatum Darling isolate 1106 at 100 ug/ml after 3 weeks (reference value: 31 mm); format: functional; conditions: Darling isolate 1106, 504 h, read-out: DIZ
Histoplasma capsulatum [13] = experiment: Antifungal activity against Histoplasma capsulatum Darling isolate 1106 at 40 ug/ml after 3 weeks (reference value: 31 mm); format: functional; conditions: Darling isolate 1106, 504 h, read-out: DIZ
Blastomyces dermatitidis [14] = experiment: Antifungal activity against Blastomyces dermatitidis Gilchrist & Stokes isolate 1099 at 1 ug/ml after 1 week (reference value: 14 mm); format: functional; conditions: Gilchrist & Stokes isolate 1099, 168 h, read-out: DIZ; in short: as §1
Blastomyces dermatitidis [15] = experiment: Antifungal activity against Blastomyces dermatitidis Gilchrist & Stokes isolate 1099 at 60 ug/ml after 2 weeks (reference value: 27 mm); format: functional; in short: as §1
Blastomyces dermatitidis [16] = experiment: Antifungal activity against Blastomyces dermatitidis Gilchrist & Stokes isolate 1099 at 40 ug/ml after 2 weeks (reference value: 27 mm); format: functional; conditions: Gilchrist & Stokes isolate 1099, 336 h, read-out: DIZ; in short: as §1
Blastomyces dermatitidis [17] = experiment: Antifungal activity against Blastomyces dermatitidis Gilchrist & Stokes isolate 1099 at 1 ug/ml after 2 weeks (reference value: 27 mm); format: functional; conditions: Gilchrist & Stokes isolate 1099, 336 h, read-out: DIZ; in short: as §1
Blastomyces dermatitidis [18] = experiment: Antifungal activity against Blastomyces dermatitidis Gilchrist & Stokes isolate 1099 at 100 ug/ml after 3 weeks (reference value: 34 mm); format: functional; conditions: Gilchrist & Stokes isolate 1099, 504 h, read-out: DIZ; in short: as §1
Blastomyces dermatitidis [19] = experiment: Antifungal activity against Blastomyces dermatitidis Gilchrist & Stokes isolate 1099 at 60 ug/ml after 3 weeks (reference value: 34 mm); format: functional; conditions: Gilchrist & Stokes isolate 1099, 504 h, read-out: DIZ; in short: as §1
Blastomyces dermatitidis [20] = experiment: Antifungal activity against Blastomyces dermatitidis Gilchrist & Stokes isolate 1099 at 40 ug/ml after 3 weeks (reference value: 34 mm); format: functional; conditions: Gilchrist & Stokes isolate 1099, 504 h, read-out: DIZ; in short: as §1
Blastomyces dermatitidis [21] = experiment: Antifungal activity against Blastomyces dermatitidis Gilchrist & Stokes isolate 1099 at 1 ug/ml after 3 weeks (reference value: 34 mm); format: functional; conditions: Gilchrist & Stokes isolate 1099, 504 h, read-out: DIZ; in short: as §1
Blastomyces dermatitidis [22] = experiment: Antifungal activity against Blastomyces dermatitidis Gilchrist & Stokes isolate 1107 at 60 ug/ml after 1 week (reference value: 20 mm); format: functional
Blastomyces dermatitidis [23] = experiment: Antifungal activity against Blastomyces dermatitidis Gilchrist & Stokes isolate 1107 at 10 ug/ml after 1 week (reference value: 20 mm); format: functional; in short: as §1
Blastomyces dermatitidis [24] = experiment: Antifungal activity against Blastomyces dermatitidis Gilchrist & Stokes isolate 1107 at 1 ug/ml after 1 week (reference value: 20 mm); format: functional, organism-based; in short: as §1
Blastomyces dermatitidis [25] = experiment: Antifungal activity against Blastomyces dermatitidis Gilchrist & Stokes isolate 1107 at 80 ug/ml after 2 weeks (reference value: 35 mm); format: functional; conditions: Gilchrist & Stokes isolate 1107, 336 h, read-out: DIZ; in short: as §1
Blastomyces dermatitidis [26] = experiment: Antifungal activity against Blastomyces dermatitidis Gilchrist & Stokes isolate 1107 at 40 ug/ml after 2 weeks (reference value: 35 mm); format: functional; conditions: Gilchrist & Stokes isolate 1107, 336 h, read-out: DIZ; in short: as §1
Histoplasma capsulatum [27] = experiment: Antifungal activity against Histoplasma capsulatum Darling isolate 1098 at 100 ug/ml after 1 week (reference value: 12 mm); format: functional
Histoplasma capsulatum [28] = experiment: Antifungal activity against Histoplasma capsulatum Darling isolate 1098 at 60 ug/ml after 1 week (reference value: 12 mm); format: functional; conditions: Darling isolate 1098, 168 h, read-out: DIZ
Histoplasma capsulatum [29] = experiment: Antifungal activity against Histoplasma capsulatum Darling isolate 1098 at 100 ug/ml after 2 weeks (reference value: 21 mm); format: functional; conditions: Darling isolate 1098, 336 h, read-out: DIZ
Histoplasma capsulatum [30] = experiment: Antifungal activity against Histoplasma capsulatum Darling isolate 1098 at 40 ug/ml after 2 weeks (reference value: 21 mm); format: functional; conditions: Darling isolate 1098, 336 h, read-out: DIZ
Histoplasma capsulatum [31] = experiment: Antifungal activity against Histoplasma capsulatum Darling isolate 1098 at 100 ug/ml after 3 weeks (reference value: 28 mm); format: functional; conditions: Darling isolate 1098, 504 h, read-out: DIZ
Histoplasma capsulatum [32] = experiment: Antifungal activity against Histoplasma capsulatum Darling isolate 1098 at 80 ug/ml after 3 weeks (reference value: 28 mm); format: functional; conditions: Darling isolate 1098, 504 h, read-out: DIZ
Histoplasma capsulatum [33] = experiment: Antifungal activity against Histoplasma capsulatum Darling isolate 1098 at 40 ug/ml after 3 weeks (reference value: 28 mm); format: functional; conditions: Darling isolate 1098, 504 h, read-out: DIZ

**Q.** For `C[C@@H]1[C@H](O)[C@@H](C)/C=C/C=C/C=C/C=C/C=C/C=C/C=C/[C@H](O[C@@H]2O[C@H](C)[C@@H](O)[C@H](N)[C@@H]2O)C[C@@H]2O[C@](O)(C[C@@H](O)C[C@@H](O)[C@H](O)CC[C@@H](O)C[C@@H](O)CC(=O)O[C@H]1C)C[C@H](O)[C@H]2C(=O)O` [AMPHOTERICIN B], which zone of inhibition at 1 µg/mL (Blastomyces dermatitidis [1]) is on record?
**A.** 19 mm

**Q.** And the zone of inhibition at 100 µg/mL (Blastomyces dermatitidis [2])?
**A.** 11 mm

**Q.** What about the zone of inhibition at 60 µg/mL (Blastomyces dermatitidis [3]) of the same compound?
**A.** 14 mm

**Q.** And the zone of inhibition at 80 µg/mL (Histoplasma capsulatum [4])?
**A.** 5 mm

**Q.** What about the zone of inhibition at 20 µg/mL (Histoplasma capsulatum [5]) of the same compound?
**A.** 6 mm

**Q.** And the zone of inhibition at 10 µg/mL (Histoplasma capsulatum [6])?
**A.** 7 mm

**Q.** And the zone of inhibition at 100 µg/mL (Histoplasma capsulatum [7])?
**A.** 6 mm

**Q.** What about the zone of inhibition at 80 µg/mL (Histoplasma capsulatum [8]) of the same compound?
**A.** 7 mm

**Q.** What about the zone of inhibition at 60 µg/mL (Histoplasma capsulatum [9]) of the same compound?
**A.** 9 mm

**Q.** What about the zone of inhibition at 10 µg/mL (Histoplasma capsulatum [10]) of the same compound?
**A.** 12 mm

**Q.** And the zone of inhibition at 1 µg/mL (Histoplasma capsulatum [11])?
**A.** 18 mm

**Q.** And the zone of inhibition at 100 µg/mL (Histoplasma capsulatum [12])?
**A.** 10 mm

**Q.** And the zone of inhibition at 40 µg/mL (Histoplasma capsulatum [13])?
**A.** 13 mm

**Q.** And the zone of inhibition at 1 µg/mL (Blastomyces dermatitidis [14])?
**A.** 7 mm

**Q.** What about the Activity (Blastomyces dermatitidis [15]) of the same compound?
**A.** Active

**Q.** What about the zone of inhibition at 40 µg/mL (Blastomyces dermatitidis [16]) of the same compound?
**A.** 2 mm

**Q.** What about the zone of inhibition at 1 µg/mL (Blastomyces dermatitidis [17]) of the same compound?
**A.** 10 mm

**Q.** And the zone of inhibition at 100 µg/mL (Blastomyces dermatitidis [18])?
**A.** 2 mm

**Q.** What about the zone of inhibition at 60 µg/mL (Blastomyces dermatitidis [19]) of the same compound?
**A.** 4 mm

**Q.** What about the zone of inhibition at 40 µg/mL (Blastomyces dermatitidis [20]) of the same compound?
**A.** 4 mm

**Q.** What about the zone of inhibition at 1 µg/mL (Blastomyces dermatitidis [21]) of the same compound?
**A.** 19 mm

**Q.** And the Activity (Blastomyces dermatitidis [22])?
**A.** inactive

**Q.** And the Activity (Blastomyces dermatitidis [23])?
**A.** inactive

**Q.** What about the Activity (Blastomyces dermatitidis [24]) of the same compound?
**A.** inactive

**Q.** What about the zone of inhibition at 80 µg/mL (Blastomyces dermatitidis [25]) of the same compound?
**A.** 10 mm

**Q.** What about the zone of inhibition at 40 µg/mL (Blastomyces dermatitidis [26]) of the same compound?
**A.** 14 mm

**Q.** What about the Activity (Histoplasma capsulatum [27]) of the same compound?
**A.** inactive

**Q.** And the zone of inhibition at 60 µg/mL (Histoplasma capsulatum [28])?
**A.** 4 mm

**Q.** And the zone of inhibition at 100 µg/mL (Histoplasma capsulatum [29])?
**A.** 8 mm

**Q.** What about the zone of inhibition at 40 µg/mL (Histoplasma capsulatum [30]) of the same compound?
**A.** 11 mm

**Q.** And the zone of inhibition at 100 µg/mL (Histoplasma capsulatum [31])?
**A.** 14 mm

**Q.** What about the zone of inhibition at 80 µg/mL (Histoplasma capsulatum [32]) of the same compound?
**A.** 14 mm

**Q.** What about the zone of inhibition at 40 µg/mL (Histoplasma capsulatum [33]) of the same compound?
**A.** 16 mm

Reference: ChEMBL document CHEMBL3272198, “Preparation and in vitro antifungal activities of some quinolizidine derived hemiaminals and beta-tert-amino sulfides” (1976)
